IEC-6 tox: counter-screen for KLF5 inhibitors: cytotoxicity in IEC-6 cells. inhibition, % at 5 µM. IEC-6 cytotoxicity, luminescence viability. 0.78% of 290,000 active;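 also: 0% = plate median of test compound wells and 100% = cytotoxic reference compound wells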
BaF3 parental: reduces parental Ba/F3 cell viability, JAK2V617F counter-screen. CellTiter-Glo ATP luminescence. inhibition, % at 5.6 µM. 1.1% of 220,000 active;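 active = inhibition above a per-campaign cutoff, the mean inhibition of all tested compounds plus 3 SD, cut at about 27% in these data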;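 also: 0% = DMSO wells and 100% = JAK Inhibitor I control wells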
bCat nuc transl: modulators of beta-catenin nuclear translocation. HeLa beta-catenin nuclear translocation, immunofluorescence imaging. nuclear translocation activity, % at 5 µM. 0.3% of 190,000 active;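 active = nuclear translocation activity above 50% at 5 µM, with a well cell count of 50 or more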;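 also: per-cell ratio of nuclear to cytoplasmic median beta-catenin stain intensity; plate controls were DMSO negative control for no effect and GSK-3 inhibitor IX positive control for full effect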
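Test system: human HeLa cell line; Doses: 5 µM primary, 0.02–20 µM confirmation; Incubation: 24 h compound exposure, 37°C; Detection: beta-catenin immunofluorescence imaging with DAPI; Read-out: beta-catenin nuclear/cytoplasmic ratio, % activation.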
Ba/F3 V617F tox: loss of viability in JAK2V617F-driven Ba/F3 cells; Ba/F3 EpoR-JAK2V617F viability, ATP luminescence; inhibition, % at 5.6 µM; 1.1% of 220,000 active; AID 1446;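 active = inhibition above the campaign mean plus 3 SD over all tested compounds, cut at about 24% in these data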;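 also: cytokine-independent growth of Ba/F3 cells driven by EpoR plus mutant JAK2; 0% = DMSO-treated cells and 100% = JAK inhibitor I control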
APP transl inh: APP translation inhibition; SH-SY5Y APP 5'UTR-luciferase reporter, luminescence; inhibition, % at 2 µM; 0.82% of 190,000 active;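 active = inhibition above a set limit, derived from the sample mean plus 3 SD, cut at about 45% in these data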
MT stabilize HCS: microtubule stabilizers in HeLa cells; HeLa tubulin immunostaining HCS, 24 h; share of cells brighter than vehicle mean+2SD; % tubulin-high responders, % at 10 µM; 0.83% of 200,000 active; AID 2205;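 active = plate Z-score above 3 for both tubulin-high and condensed-nucleus cell shares, with cell loss under 80%, at 10 µM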;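 also: anti alpha tubulin signal scored within the nucleus-defined area of each cell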
IEC-6 tox confirm: IEC-6 cytotoxicity, confirmation assay; shares compounds with IEC-6 tox; IEC-6 rat intestinal epithelial viability, luminescence; inhibition, % at 5 µM; 63% of 1,900 active; AID 1907;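 also: 0% = vehicle and 100% = reference cytotoxic drug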
Active calls of the source: *; . = no result given. The list is not random: actives were taken first. Their share in the collection is about 2.2%. Rule as the data show it, unless noted: active = inhibition above about 22%; inactive = the rest.

SMILES	IEC-6 tox	BaF3 parental	bCat nuc transl	Ba/F3 V617F tox	APP transl inh	MT stabilize HCS	IEC-6 tox confirm
Cc1ccc(NC(=O)C2CCCN(C(=O)c3ccc(Cl)cc3)C2)c(C)c1 (centres undefined)	8.9	1.4	-2.1	-1.9	-13.8	2.1	.
Cc1ccc(NC(=O)CN2CCN(Cc3ccccc3)CC2)cc1F	5.7	.	.	.	.	.	.
Oc1ccc(/C=N/Nc2ncc(Br)cn2)c(O)c1	1.1	17.9	-0.2	14.8	-18.8	9.0	.
COC(=O)c1cc(C(=O)N2CCN(c3cccc(Cl)c3)CC2)cc([N+](=O)[O-])c1	79.4*	71.5*	99.5*	72.7*	92.3*	12.5	53.0*
Nc1nn(-c2ccccc2)c(N)c1N=Nc1cccc(F)c1	77.0*	79.7*	57.8*	83.6*	.	.	59.0*
CCOc1ccccc1C(=O)N1CCN(c2cccc(Cl)c2)CC1	91.8*	85.1*	68.6*	89.3*	94.5*	14.8*	66.5*
CCC1CO/C(=C(\C(Cl)=C(Cl)Cl)[N+](=O)[O-])N1 (centres undefined)	-3.9	-1.4	1.7	-0.3	-1.5	4.4	.
CCn1cc(/C=C(\NC(=O)c2ccc(OC)c(OC)c2)C(=O)NCCCN2CCOCC2)c2ccccc21	-1.5	.	.	.	.	.	.
CCOc1ccc(NC(=O)c2ccc(NS(=O)(=O)c3cccs3)cc2)cc1	-1.5	.	.	.	.	.	.
CC1=Nc2ccccc2/C1=C/c1sc(=N)n(-c2nccs2)c1O	27.3*	15.2	7.3	-0.3	8.1	7.6	41.4*
Cc1cc(C)n2c(SCC(=O)N(C)C3CCCCC3)nnc2n1	-4.9	6.5	-0.1	0.3	-22.0	3.5	.
O=C(O)/C=C\C(=O)Nc1ccccc1C#Cc1ccccc1	-4.6	12.5	0.3	10.3	-72.9	1.6	.
CCCC[C@H](CN[C@@H](CNC)[C@H](C)CC)NCCC12CCC(CC1)C2	38.7*	.	.	.	.	.	102.1*
Cc1ccn2c(C(=O)CSc3ccccc3)c(C)nc2c1	23.2*	-1.6	-5.3	0.0	3.6	6.0	21.7
O=C(Nc1ccc(Cl)cc1)Nc1ccon1	29.2*	.	.	.	.	.	8.9
CCc1c(C)c(C#N)c2nc3ccccc3n2c1-n1nc(C)cc1C	1.2	0.1	-0.9	-2.1	-20.1	1.7	.
COc1ccccc1/C=N/NC(=O)c1cc2c(OC)c(OC)ccc2[nH]1	46.8*	.	.	.	.	.	14.8
O=C(N/C(=C/c1ccc(Br)cc1)C(=O)N1CCCCC1)c1ccccc1F	4.6	.	.	.	.	.	.
O=C(c1ccco1)N1CCN(CC(=O)N2CCCc3c2c(=O)oc2ccc(O)cc32)CC1	-7.0	1.4	-0.8	-1.6	3.6	4.4	.
Cc1cc(C)n(CCNC(=O)C2CCC(=O)N(Cc3ccc(Cl)cc3)C2)n1 (centres undefined)	6.3	.	.	.	.	.	.
CC(C)OCCCNC1=C(Cl)C(=O)c2ccccc2C1=O	50.7*	1.6	1.1	-4.7	.	.	-2.5
COc1ccccc1N1CCN(C(=O)C2c3ccccc3Oc3ccccc32)CC1	82.5*	77.7*	94.7*	82.7*	87.0*	26.0*	57.4*
O=C(CC1CCCC1)Nc1ccc(Br)cc1	2.9	.	.	.	.	.	.
COc1ccccc1Nc1c2ccccc2nc2ccccc12	27.5*	.	.	.	.	.	12.6
Cc1ccc(-c2csc3ncnc(Sc4nnc(CN5CCCCCC5=O)o4)c23)cc1	36.1*	-3.5	0.3	2.2	26.1	18.8*	30.4*
SMILES	IEC-6 tox	BaF3 parental	bCat nuc transl	Ba/F3 V617F tox	APP transl inh	MT stabilize HCS	IEC-6 tox confirm
CC1=[N+](C)c2c(ccc3cccnc23)C1(C)C	26.5*	62.6*	1.4	72.0*	20.0	3.1	33.1*
COc1ccc(/C(C)=N/NC(=S)NCCc2ccccc2)c(O)c1	40.3*	.	.	.	.	.	2.0
Cc1ccc(-n2cc(CN(C)CCc3cn[nH]c3)c(-c3cccc(C)c3)n2)cc1	-3.0	2.4	0.8	-1.6	-29.7	2.5	.
Cc1ccn(CCC(=O)Nc2ccc3c(c2)OCO3)n1	-0.3	.	.	.	.	.	.
O=C(CN1C(=O)/C(=C\c2ccccc2Cl)Oc2ccccc21)NCc1cccnc1	0.5	1.2	-0.3	3.3	-8.0	1.4	.
O=C(Nc1cccc(NC(=O)c2ccccc2Cl)c1)c1ccc([N+](=O)[O-])o1	101.0*	.	.	.	.	.	48.9*
COc1ccccc1N1CCN(CCCCOc2c(OC)cccc2OC)CC1	0.4	.	.	.	.	.	.
Cn1nc(C(C)(C)C)cc1C(=O)NCc1ccc2c(c1)OCO2	19.1	.	.	.	.	.	.
